Results: ChEMBL document CHEMBL5661968, “Antitumor activity of ZSTK474, a new phosphatidylinositol 3-kinase inhibitor” (J Natl Cancer Inst, 2006)
The source made the active and inactive calls. The calls are words filed in the database; no cut-off is given here.

Assays:
A549 [1] = experiment: Downregulation of cyclin D1 expression in human A549 cells at 0.5 uM measured after 30 mins by Western blotting analysis; assay type: functional, cell-based
Outline: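 A549 cells were lysed in Tris-HCl pH 7.4 buffer with NaF, pyrophosphate, Na3VO4, EDTA, aprotinin, PMSF, 0.5% NP-40 and 0.1% SDS. Lysates were run on SDS-PAGE and blotted to PVDF. Blots were probed with rabbit anti-cyclin D1 polyclonal (1:200), then HRP anti-rabbit IgG, and detected by ECL chemiluminescence.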

[2] = target: Forkhead box protein O1 (Homo sapiens) (UniProt Q12778); experiment: Inhibition of FKHR phosphorylation at Thr-24 residue in human A549 cells measured after 3 hrs by immunoblotting analysis; assay type: cell-based; conditions: dose <= 2.0 µM
Forkhead box protein O1 (Homo sapiens), sequence (Q12778 whole entry): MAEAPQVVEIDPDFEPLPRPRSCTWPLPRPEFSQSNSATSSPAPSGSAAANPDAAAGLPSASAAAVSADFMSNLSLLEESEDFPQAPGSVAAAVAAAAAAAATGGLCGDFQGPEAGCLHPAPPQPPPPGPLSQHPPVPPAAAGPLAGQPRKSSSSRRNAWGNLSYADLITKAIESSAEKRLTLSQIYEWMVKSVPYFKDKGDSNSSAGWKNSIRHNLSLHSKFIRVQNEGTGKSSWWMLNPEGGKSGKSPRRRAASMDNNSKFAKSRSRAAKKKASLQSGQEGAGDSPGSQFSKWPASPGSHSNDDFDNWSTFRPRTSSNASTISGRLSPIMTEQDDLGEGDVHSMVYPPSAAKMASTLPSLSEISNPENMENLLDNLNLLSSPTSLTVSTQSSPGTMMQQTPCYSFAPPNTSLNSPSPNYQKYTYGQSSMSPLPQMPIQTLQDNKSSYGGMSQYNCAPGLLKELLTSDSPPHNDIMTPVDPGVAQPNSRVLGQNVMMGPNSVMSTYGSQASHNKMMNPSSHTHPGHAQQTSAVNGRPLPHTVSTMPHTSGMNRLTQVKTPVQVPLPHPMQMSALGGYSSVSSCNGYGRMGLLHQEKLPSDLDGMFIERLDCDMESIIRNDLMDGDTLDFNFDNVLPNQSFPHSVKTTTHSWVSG
Outline: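 A549 cells treated over 0 to 2.0 μM; lysed in 10 mM Tris–HCl pH 7.4, 50 mM NaCl, NaF, pyrophosphate, vanadate, EDTA, protease inhibitors, 0.5% NP-40, 0.1% SDS; proteins resolved by SDS-PAGE, blotted to PVDF, probed with phospho-specific antibodies, HRP secondary, ECL detection.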

OVCAR-8 = experiment: Growth inhibition of human OVCAR-8 cells measured after 48 hrs by sulforhodamine B assay; assay type: functional
Outline: (§1)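 JFCR39 panel lines were grown in RPMI 1640 with 5% FBS, penicillin and streptomycin at 37 °C in 5% CO2. After 48 h of drug exposure, total cellular protein was measured by sulforhodamine B staining. GI50 was calculated by a previously described method.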

B16-F10 = experiment: Antitumor activity against mouse B16-F10 cells implanted in BDF1 mouse assessed as tumor size relative to control (T/C) at 200 mg/kg, po administered daily measured after 14 days; conditions: 336 h
A549 [3] = experiment: Growth inhibition of human A549 cells measured after 48 hrs by sulforhodamine B assay; assay type: functional; outline: as §1
ACHN = experiment: Growth inhibition of human ACHN cells measured after 48 hrs by sulforhodamine B assay; assay type: functional; outline: as §1
[4] = target: Glycogen synthase kinase-3 beta (Homo sapiens) (UniProt P49841); experiment: Inhibition of GSK-3beta phosphorylation at Ser9 residue in human A549 cells at 0.5 uM measured after 30 mins by Western blotting analysis; assay type: cell-based
Glycogen synthase kinase-3 beta (Homo sapiens), sequence (P49841 whole entry, looked up): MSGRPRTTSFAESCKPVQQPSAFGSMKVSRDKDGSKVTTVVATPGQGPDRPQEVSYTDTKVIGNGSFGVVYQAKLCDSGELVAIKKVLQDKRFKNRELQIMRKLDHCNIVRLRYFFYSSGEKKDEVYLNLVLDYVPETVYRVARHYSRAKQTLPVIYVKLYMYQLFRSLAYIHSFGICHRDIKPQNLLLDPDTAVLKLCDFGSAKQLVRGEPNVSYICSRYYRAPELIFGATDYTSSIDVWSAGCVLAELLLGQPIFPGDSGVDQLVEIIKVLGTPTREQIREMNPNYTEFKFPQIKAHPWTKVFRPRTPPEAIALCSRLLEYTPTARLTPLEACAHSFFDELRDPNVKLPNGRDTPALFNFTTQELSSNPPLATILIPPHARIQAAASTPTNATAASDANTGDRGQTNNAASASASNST

NCI-H23 = experiment: Growth inhibition of human NCI-H23 cells measured after 48 hrs by sulforhodamine B assay; assay type: functional; outline: as §1
[5] = Growth inhibition of human HBC4 cells measured after 48 hrs by sulforhodamine B assay; assay type: functional; outline: as §1
DU-145 = experiment: Growth inhibition of human DU-145 cells measured after 48 hrs by sulforhodamine B assay; assay type: functional; outline: as §1
[6] = target: Mitogen-activated protein kinase 1 (Homo sapiens) (UniProt P28482); experiment: Inhibition of ERK2 phosphorylation at Thr-202/Tyr-204 residues in human A549 cells measured after 3 hrs by immunoblotting analysis; conditions: dose <= 2.0 µM
Mitogen-activated protein kinase 1 (Homo sapiens), sequence (P28482 whole entry): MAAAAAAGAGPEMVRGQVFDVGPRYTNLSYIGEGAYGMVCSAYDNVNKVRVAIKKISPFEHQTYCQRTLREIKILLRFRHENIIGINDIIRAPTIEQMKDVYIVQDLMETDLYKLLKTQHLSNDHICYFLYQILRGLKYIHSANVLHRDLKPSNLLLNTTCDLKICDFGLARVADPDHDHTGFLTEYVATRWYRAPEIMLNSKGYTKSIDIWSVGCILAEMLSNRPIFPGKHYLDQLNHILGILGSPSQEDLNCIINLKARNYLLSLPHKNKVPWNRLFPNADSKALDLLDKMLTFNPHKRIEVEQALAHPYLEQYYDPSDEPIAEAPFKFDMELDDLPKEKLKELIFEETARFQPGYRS

HCT-116 = experiment: Growth inhibition of human HCT-116 cells measured after 48 hrs by sulforhodamine B assay; assay type: functional; outline: as §1
MKN-74 = experiment: Growth inhibition of human MKN74 cells measured after 48 hrs by sulforhodamine B assay; assay type: functional; outline: as §1
HCT-15 = experiment: Growth inhibition of human HCT-15 cells measured after 48 hrs by sulforhodamine B assay; assay type: functional; outline: as §1
MKN-7 = experiment: Growth inhibition of human MKN-7 cells measured after 48 hrs by sulforhodamine B assay; assay type: functional; outline: as §1
[7] = target: Mitogen-activated protein kinase 3 (Homo sapiens) (UniProt P27361); experiment: Inhibition of ERK1 phosphorylation at Thr-202/Tyr-204 residues in human A549 cells measured after 3 hrs by immunoblotting analysis; conditions: dose <= 2.0 µM
Mitogen-activated protein kinase 3 (Homo sapiens), sequence (P27361 whole entry): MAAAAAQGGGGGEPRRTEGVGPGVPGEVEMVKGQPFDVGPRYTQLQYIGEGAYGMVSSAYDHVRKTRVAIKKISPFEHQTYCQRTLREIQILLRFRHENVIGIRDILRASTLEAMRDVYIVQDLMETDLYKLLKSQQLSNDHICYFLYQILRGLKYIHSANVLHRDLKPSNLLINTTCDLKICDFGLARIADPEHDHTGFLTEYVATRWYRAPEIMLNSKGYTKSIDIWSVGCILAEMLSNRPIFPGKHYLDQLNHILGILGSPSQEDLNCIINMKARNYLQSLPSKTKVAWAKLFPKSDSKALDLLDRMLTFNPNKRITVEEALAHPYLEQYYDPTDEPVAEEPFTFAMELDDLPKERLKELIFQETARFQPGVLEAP

[8] = Toxicity in nude mouse xenografted with human PC-3 cells assessed as change in body weight at 400 mg/kg, po administered on day 0 to 13 except for day 3 and 10 measured after 28 days (reference value: 17 %); assay type: organism-based; conditions: in vivo, 672 h, time 28 day
SNB-75 = experiment: Growth inhibition of human SNB-75 cells measured after 48 hrs by sulforhodamine B assay; assay type: functional; outline: as §1
PC-3 [9] = experiment: Antitumor activity against human PC-3 cells xenografted in nude mouse assessed as inhibition of tumor growth at 400 mg/kg, po administered on day 0 to 13 except for day 3 and 10 measured after 14 days; assay type: functional, organism-based; conditions: time 14.0 day
Outline: (§2)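 Female BALB/c-background nude mice were implanted s.c. with 3 × 3 × 3 mm tumor fragments. At 100–300 mm3 tumor volume (day 0), groups of five were randomized and dosed orally at 400 mg/kg on days 0–13, skipping days 3 and 10. Caliper volume was (L×W2)/2, relative to day 0 (RTV). T/C% on day 14 = 100 × mean treated RTV / mean control RTV.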

OVCAR-3 = experiment: Induction of apoptosis in human OVCAR-3 cells assessed as increase in apoptotic cells at 10 uM measured after 48 hrs by propidium iodide staining based flow cytometric analysis; assay type: functional, cell-based
Outline: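 Cells harvested, washed in ice-cold PBS, fixed in 70% ethanol, washed twice in ice-cold PBS, treated with RNase A (500 μg/mL) at 37 °C for 1 h, stained with propidium iodide (25 μg/mL); DNA content read by flow cytometry.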

NCI-H522 = experiment: Growth inhibition of human NCI-H522 cells measured after 48 hrs by sulforhodamine B assay; assay type: functional; outline: as §1
A549 [10] = experiment: Inhibition of AKT in human A549 cells at 0.5 uM measured after 5 mins by Western blotting analysis; assay type: cell-based
SF-295 = experiment: Growth inhibition of human SF-295 cells measured after 48 hrs by sulforhodamine B assay; assay type: functional; outline: as §1
OVCAR-5 = experiment: Growth inhibition of human OVCAR-5 cells measured after 48 hrs by sulforhodamine B assay; assay type: functional; outline: as §1
SF-539 = experiment: Growth inhibition of human SF-539 cells measured after 48 hrs by sulforhodamine B assay; assay type: functional; outline: as §1
[11] = Residual PI3K activity in human A549 cell lysate at 1 uM preincubated with compound for 5 mins followed by [gamma-32p]-ATP addition measured after 20 mins by immunoprecipitation based liquid scintillation spectroscopic analysis relative to control; conditions: A549, 25 min
MKN-28 = experiment: Growth inhibition of human MKN-28 cells measured after 48 hrs by sulforhodamine B assay; assay type: functional; outline: as §1
NCI-H226 = experiment: Growth inhibition of human NCI-H226 cells measured after 48 hrs by sulforhodamine B assay; assay type: functional; outline: as §1
WiDr = experiment: Antitumor activity against human WiDr cells xenografted in nude mouse assessed as inhibition of tumor growth at 400 mg/kg, po administered on day 0 to 13 except for day 3 and 10 measured after 14 days; assay type: functional, organism-based; conditions: time 14.0 day; outline: as §2
PC-3 [12] = experiment: Growth inhibition of human PC-3 cells measured after 48 hrs by sulforhodamine B assay; assay type: functional; outline: as §1
HT-29 = experiment: Growth inhibition of human HT-29 cells measured after 48 hrs by sulforhodamine B assay; assay type: functional; outline: as §1
A549 [13] = experiment: Inhibition of AKT phosphorylation at S473 residue in human A549 cells at 0.5 uM measured after 5 mins by Western blotting analysis; assay type: cell-based
HCC 2998 = experiment: Growth inhibition of human HCC 2998 cells measured after 48 hrs by sulforhodamine B assay; assay type: functional; outline: as §1

## FC(F)c1nc2ccccc2n1-c1nc(N2CCOCC2)nc(N2CCOCC2)n1 [ZSTK-474]
A549 [1]
  Activity: Active
[2]
  inhibition: Dose-Dependent Effect
OVCAR-8
  GI50: 1050 nM
B16-F10
  T/C at 200 mg/kg: 7.1%
A549 [3]
  GI50: 501 nM
ACHN
  GI50: 407 nM
[4]
  inhibition: Active
NCI-H23
  GI50: 339 nM
[5]
  GI50: 240 nM
DU-145
  GI50: 912 nM
[6]
  inhibition: inactive
HCT-116
  GI50: 1510 nM
MKN-74
  GI50: 617 nM
HCT-15
  GI50: 513 nM
MKN-7
  GI50: 1320 nM
[7]
  inhibition: inactive
[8]
  Activity: 17%
SNB-75
  GI50: 45.7 nM
PC-3 [9]
  Activity: Active
OVCAR-3
  Activity: Active
NCI-H522
  GI50: 151 nM
A549 [10]
  inhibition: inactive
SF-295
  GI50: 186 nM
OVCAR-5
  GI50: 813 nM
SF-539
  GI50: 347 nM
[11]
  level, % of control at 1 µM: 4.7%
MKN-28
  GI50: 1350 nM
NCI-H226
  GI50: 120 nM
WiDr
  Activity: Active
PC-3 [12]
  GI50: 38 nM
HT-29
  GI50: 447 nM
A549 [13]
  inhibition: Active
HCC 2998
  GI50: 245 nM
